Compound activity deposited in PubChem by several laboratories.
This is a sample that favours compounds with a hit; in the whole collection about 2.8% have one here.
EBI2 block = blocks human EBI2 receptor beta-arrestin signaling | P32249 | EBI2 beta-arrestin recruitment, luminescence, 7a,25-OHC stimulated | inhibition, % at 5 µM | hit rate 0.81% among 360,000 | AID 651636; in the data active means inhibition above about 38%;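 further: enzyme fragment complementation signal reports receptor beta-arrestin coupling in cells; 0% = agonist plus DMSO wells and 100% = wells without agonist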
Target sequence (P32249 whole entry, looked up, the tested form may be a part): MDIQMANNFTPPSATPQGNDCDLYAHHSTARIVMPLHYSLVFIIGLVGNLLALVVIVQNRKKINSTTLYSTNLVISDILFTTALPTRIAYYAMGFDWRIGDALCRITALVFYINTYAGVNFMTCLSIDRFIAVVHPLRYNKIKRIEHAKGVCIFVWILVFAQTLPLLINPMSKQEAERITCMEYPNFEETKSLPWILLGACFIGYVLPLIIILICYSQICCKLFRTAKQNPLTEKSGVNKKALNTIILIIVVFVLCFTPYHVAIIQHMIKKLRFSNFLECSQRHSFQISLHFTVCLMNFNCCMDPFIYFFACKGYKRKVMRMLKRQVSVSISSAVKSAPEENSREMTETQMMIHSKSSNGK
MC4R antagonist = antagonists of human melanocortin 4 receptor (MC4R) | hit rate 0.48% among 360,000 | inhibition, % at 6.5 µM | MC4R-expressing cells, MTII-stimulated cAMP, LANCE TR-FRET;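 active means inhibition above its plate's cutoff, the mean of tested wells on that plate plus 3 SD, cut at about 29% in these data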;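 further: 0% = Melanotan II alone and 100% = Melanotan II plus saturating MCL0020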
Target sequence (P32245 whole entry, looked up): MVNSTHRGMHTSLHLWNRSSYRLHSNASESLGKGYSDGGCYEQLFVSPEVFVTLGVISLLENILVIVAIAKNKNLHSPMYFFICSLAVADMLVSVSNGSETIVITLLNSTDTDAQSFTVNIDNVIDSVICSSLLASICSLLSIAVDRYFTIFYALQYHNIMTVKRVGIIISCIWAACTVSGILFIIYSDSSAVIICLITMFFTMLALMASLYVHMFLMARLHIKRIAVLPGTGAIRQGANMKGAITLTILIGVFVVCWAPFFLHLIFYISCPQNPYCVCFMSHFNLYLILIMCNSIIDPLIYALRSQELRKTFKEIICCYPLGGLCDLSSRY
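Material: human MC4R-expressing U2OS cells. Probe or stimulus: Melanotan II challenge. Dosing: 6.5 µM single dose. Times: 30-min compound, 1-h challenge, 1-h detection, room temperature. Technique: TR-FRET with Eu-cAMP and labeled anti-cAMP, 671 nm. Replication: singlicate.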
MC4R barr agon = agonists of human melanocortin 4 receptor (MC4R) beta-arrestin | hit rate 0.98% among 360,000 | U2OS MC4R beta-arrestin complementation, luminescence; percent of melanotan II response, DMSO zero | activation, % at 8.9 µM | AID 540308;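 active means activation above a per-plate cutoff, the mean activation of sample wells on that plate plus 3 SD, cut at about 8% in these data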
HTR2A ag = agonists of mouse serotonin 5-HT2A receptor (HTR2A). P35363. CHO-K1 mHTR2A beta-arrestin complementation, luminescence; percent of 30 µM serotonin response. activation, % at 7.6 µM. hit rate 0.66% among 360,000;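 active means activation above a run cutoff, the mean activation of all tested compounds plus 3 SD, cut at about 14% in these data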;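 further: 0% = plate median of compound wells and 100% = 30 µM serotonin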
EBI2 antag conf = EBI2 (human) antagonism, single concentration confirmation; shares compounds with EBI2 block; hit rate 29% among 2,400; inhibition, % at 5 µM; EBI2 beta-arrestin luminescence, 7a,25-OHC antagonism;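 active means inhibition of at least 50%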
EBI2 ag = activates EBI2, counter-screen for EBI2 antagonists | activation, % at 5 µM | EBI2-expressing cells, agonist mode, luminescence, 60 min; 0% vehicle, 100% 7α,25-dihydroxycholesterol control | 2,400 tested, under 10 active | AID 652000 | shares compounds with EBI2 block;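 active means activation of at least 50%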
bGal counter = inhibits E. coli beta-galactosidase, counter-screen for EBI2 antagonists; shares compounds with EBI2 block; purified beta-galactosidase, luminescent Galacton Star, 15 min; inhibition, % at 5 µM; hit rate 1% among 2,400; AID 652176;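 active means replicate-average signal at least 3 plate SD below neutral wells, shown as high inhibition, flagging enzyme-inhibiting false positives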;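 further: 0% = DMSO wells with enzyme and 100% = wells lacking enzyme; higher means stronger loss of beta-gal luminescence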
* marks the source's active call; other numbers are inactive results; x = no result given.

SMILES | EBI2 block | MC4R antagonist | MC4R barr agon | HTR2A ag | EBI2 antag conf | EBI2 ag | bGal counter
COc1ccc2oc(C(=O)N3CCN(S(=O)(=O)c4c(C)c(C)cc(C)c4C)CC3)c(C)c2c1 | 80* | 2 | -1 | -6 | 53* | 1 | -17
COCCOC(=O)c1c(NC(=O)CN2c3ccccc3CC2C)sc(C(N)=O)c1C (configuration not stated) | 65* | 7 | 0 | -3 | 31 | -1 | 3
COC(=O)Cn1cnc(C(=O)Nc2ccc(C)c(C)c2)n1 | -11 | -7 | 0 | 1 | x | x | x
COc1ccc(NC(=O)CN(C)C(=O)c2ccc3c(c2)CC(c2ccccc2)OC3=O)cc1 (configuration not stated) | 49* | 7 | 4 | -1 | 16 | 0 | -12
C/C(=N\NC(=O)c1cccc(S(=O)(=O)N2CCCC2)c1)c1ccc(OCC(=O)N(C)C)cc1 | -5 | 0 | -2 | 10 | x | x | x
O=C(/C=C/c1ccc(Cl)cc1Cl)c1nc2ccccc2[nH]1 | 44* | 2 | 0 | 2 | 16 | 1 | 1
O=C(N/N=C/c1ccccn1)c1sc2ccccc2c1Cl | 42* | 2 | -3 | -7 | 42 | -2 | -5
COc1ccc(OCC(=O)N2CCN(C(=O)COc3ccc(Br)cc3)CC2)cc1 | 80* | 9 | -2 | 2 | 56* | 0 | 9
CN(C(=O)CSc1nnc(C(F)(F)F)n1C)c1c(N)n(Cc2ccccc2)c(=O)[nH]c1=O | -1 | -1 | 0 | 1 | x | x | x
CS(=O)(=O)N(CC(=O)NC1CC1)C1CCCCC1 | -8 | -1 | -2 | -5 | x | x | x
COc1ccc(C(=O)C2CCN(C(=O)c3ccc(OC)cc3)CC2)cc1 | 58* | 2 | 0 | 0 | 34 | 0 | -17
COc1ccccc1N1CCN(C(=O)c2cc(-c3ccc(F)cc3)on2)CC1 | 57* | 1 | -1 | -4 | 48 | -1 | 6
COc1ccccc1NC(=O)Cn1nnc(C(=O)NCc2ccc3c(c2)OCO3)c1N | -3 | -3 | -2 | 4 | x | x | x
COC(=O)C1(C)CCCC2(C)c3cc(OC)ccc3C(=O)C(Br)C12 (configuration not stated) | -22 | -2 | 1 | 5 | x | x | x
CSc1ccc(CN(C)C(=O)c2cc(=O)c3ccccc3o2)cc1 | 78* | 3 | 3 | -2 | 60* | -1 | -14
Cc1c(CCNC=O)cc(C)c2c3c(oc12)CCCC3 | 5 | -13 | 0 | -1 | x | x | x
COc1ccccc1/C=C\C(=O)NCC(=O)N/N=C/c1cccc(OC)c1O | -2 | 5 | -3 | 0 | x | x | x
C/C=C/c1cccc(-c2nc(C(=O)N3CCOCC3)cc3c2[C@H](CCO)N(C(=O)NC(C)C)C3)c1 | -4 | x | x | -6 | x | x | x
Cc1ccc(S(=O)(=O)Nc2ccc(-c3csc(-c4ccccc4)n3)cc2)cc1 | 13 | 4 | 0 | 9 | x | x | x
Cc1cccc(Oc2nc3ccccn3c(=O)c2/C=C(\C#N)C(=O)NC2CCS(=O)(=O)C2)c1 (configuration not stated) | 45* | 5 | 0 | 5 | 53* | 0 | -18
O=C(Nc1ccc(F)cc1)N[C@H]1CC[C@H](CCNS(=O)(=O)c2cccc(Cl)c2)O[C@@H]1CO | -6 | x | x | -1 | x | x | x
COc1ccc(C2=CC(=O)C[C@H](c3ccc(Cl)cc3)C2)cn1 | 50* | 12 | 4 | -5 | 40 | 0 | -13
CC(=O)NC(c1cccc([N+](=O)[O-])c1)c1c(OC(C)=O)ccc2ccccc12 (configuration not stated) | -4 | 0 | -1 | -2 | x | x | x
CC(=O)N(Cc1ccco1)c1nc(C(=O)Nc2ccc(Cl)cc2)c(C)s1 | 61* | 11 | -2 | -2 | 17 | 1 | 7
CCc1ccc2c(c1)C1(C(=O)N2)N2CCCC2C(C(=O)c2ccc3ccccc3c2)C12C(=O)Nc1ccccc12 (configuration not stated) | 39 | 24 | 2 | 9 | x | x | x
SMILES | EBI2 block | MC4R antagonist | MC4R barr agon | HTR2A ag | EBI2 antag conf | EBI2 ag | bGal counter
CCOC(=O)C1CCCN(C2=NC(=O)/C(=C/c3ccc(OC)cc3OC)S2)C1 (configuration not stated) | 10 | -7 | -1 | 1 | x | x | x
CC1(C)CC(=O)C=C(NC2=CC3OC(c4ccccc4)OCC3OC2=O)C1 (configuration not stated) | 21 | 12 | -4 | -3 | x | x | x
Nc1[nH]c(C(=O)c2ccccc2)c(-c2ccccc2C(F)(F)F)c1C(=O)c1cccs1 | 45* | x | x | 4 | 20 | -1 | -7
COc1ccc2[nH]cc(CCn3ccc(=O)c(C)c3C)c2c1 | 4 | -6 | -2 | 2 | x | x | x
O=C(Nc1nn[nH]n1)c1cc(-c2ccc(Cl)c(Cl)c2Cl)nc2ccccc12 | -3 | 10 | -1 | 3 | x | x | x
COc1ccc(-c2cc3nc(C)c(CCC(=O)NCc4ccc(F)cc4)c(C)n3n2)c(OC)c1 | 53* | 2 | -2 | 4 | 40 | 2 | -7
O=C1N=C(N2CCCCC2)S/C1=C\c1ccc(Cl)cc1 | 86* | 2 | 1 | 1 | 55* | 0 | 10
CC(C)CN(C(=O)CSc1nc2ccccc2[nH]1)C1CCS(=O)(=O)C1 (configuration not stated) | -8 | 0 | -2 | -1 | x | x | x
Cc1ccc2cc3c(=O)n(C)cc(C=O)c3nc2c1 | -12 | -2 | -1 | -2 | x | x | x
CCOC(=O)C1(CCOc2ccccc2)CCN(C(=O)c2ccc(-n3cccn3)cc2)CC1 | 88* | 20 | 0 | -4 | 68* | 0 | 7
COc1ccc(CCNc2cc(-c3ccccc3)nc3ncnn23)cc1 | 45* | 17 | 0 | 7 | 20 | 0 | 6
O=C(/C=C/c1cccc(F)c1)N1CCN(c2ccccn2)CC1 | 77* | 0 | -1 | 5 | 61* | 0 | -6
Cc1ccc(S(=O)(=O)N2CCOCC2)cc1NC(=O)c1ccc(F)cc1F | -8 | 6 | -3 | -3 | x | x | x
Cc1ccc(N2CCN(c3ccc(C)cc3)C2c2ccncc2)cc1 | 51* | 3 | 1 | -6 | 21 | -1 | -8
COC(=O)C1CCN(C(=O)/C=C/c2ccccc2)CC1 | 66* | 5 | -2 | 0 | 50* | 0 | 7
Cc1nn(-c2ccc(C(=O)N3CCN(S(=O)(=O)c4ccccc4C(F)(F)F)CC3)cc2)c(C)c1Cl | 47* | 0 | -1 | 10 | 36 | 0 | 5
COc1ccc(C(=O)N2CCC(C(=O)c3ccc(F)cc3)CC2)cc1 | 59* | -1 | -1 | -2 | 29 | 0 | -8
COc1ccc(CCNC(=O)c2cccc(C(=O)NCCc3ccc(OC)cc3)n2)cc1 | 50* | -3 | 4 | -1 | 38 | 0 | -23
CC1=C(C(=O)N(C)C)CC(CC(=O)NCCCN(C)C)C(=O)N1CCCN1CCCC1=O (configuration not stated) | -9 | x | x | -1 | x | x | x
O=C(/C=C/c1cccc(F)c1)c1ccc(N2CCOCC2)cc1 | 58* | 8 | -2 | -6 | 38 | 0 | 3
CC(=O)Nc1ccc(N2CCOCC2)c([N+](=O)[O-])c1 | 1 | 8 | 2 | -3 | x | x | x
